From ChEMBL document CHEMBL1155311, “Synthesis and evaluation of N-[(1S,2S)-3-(4-chlorophenyl)-2-(3-cyanophenyl)-1-methylpropyl]-2-methyl-2-aminopropanamide as human cannabinoid-1 receptor (CB1R) inverse agonists” (Bioorg Med Chem Lett, 2009)

Tests used:
Cannabinoid receptor 2 = Cannabinoid receptor 2 (Homo sapiens, UniProt P34972); assay: Displacement of [3H]CP-55940 from recombinant human CB2 receptor expressed in CHO cell; format: cell-based
Homo sapiens = species: Homo sapiens; assay: Selectivity ratio of IC50 of human recombinant CB2 receptor to IC50 of human recombinant CB1 receptor
Cannabinoid receptor 1 [1] = molecular target: T1, Cannabinoid receptor 1 (Homo sapiens, UniProt P21554); assay: Inverse agonist activity at human CB1 receptor assessed as forskolin-induced cAMP level by adenylyl cyclase activation flash plate assay; format: functional
Cannabinoid receptor 1 [2] = molecular target: T1, Cannabinoid receptor 1; assay: Displacement of [3H]CP-55940 from recombinant human CB1 receptor expressed in CHO cells; format: cell-based
Liver microsomes [3] = assay: Metabolic stability in human liver microsomes assessed as glucuronide formation; format: ADME, Microsome
How it was run: (§1)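 Rat or human liver microsomes (1 mg/mL protein) were incubated in 100 mM potassium phosphate, pH 7.4, with 10 mM MgCl2, alamethicin, 5 mM D-saccharic acid 1,4-lactone and 3 mM UDPGA. Incubation ran 90 min at 37 °C with shaking and was quenched with 2 volumes of cold acetonitrile. After centrifugation, glucuronide was detected in the supernatant by LC–MS/MS.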

Liver microsomes [4] = assay: Metabolic stability in rat liver microsomes assessed as glucuronide formation; format: ADME, Microsome; how it was run: as §1
Cytochrome P450 3A4 = Cytochrome P450 3A4 (Homo sapiens, UniProt P08684); assay: Inhibition of CYP3A4; format: ADME
Cytochrome P450 3A4, sequence (P08684 whole entry): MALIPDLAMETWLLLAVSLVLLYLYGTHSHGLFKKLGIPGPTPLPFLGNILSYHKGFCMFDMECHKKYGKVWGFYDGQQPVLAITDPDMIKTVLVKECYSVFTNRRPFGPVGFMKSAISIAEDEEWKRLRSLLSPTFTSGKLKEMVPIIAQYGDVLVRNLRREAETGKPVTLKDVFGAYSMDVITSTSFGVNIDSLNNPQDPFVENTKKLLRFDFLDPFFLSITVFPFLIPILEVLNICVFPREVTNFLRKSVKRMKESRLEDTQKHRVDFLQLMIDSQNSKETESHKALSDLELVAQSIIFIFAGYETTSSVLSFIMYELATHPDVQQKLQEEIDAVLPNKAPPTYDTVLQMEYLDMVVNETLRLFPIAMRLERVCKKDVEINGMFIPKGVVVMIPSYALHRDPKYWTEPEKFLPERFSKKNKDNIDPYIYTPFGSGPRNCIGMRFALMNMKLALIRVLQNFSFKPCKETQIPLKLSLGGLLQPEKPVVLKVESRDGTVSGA

Cannabinoid receptor 2, sequence (P34972 whole entry): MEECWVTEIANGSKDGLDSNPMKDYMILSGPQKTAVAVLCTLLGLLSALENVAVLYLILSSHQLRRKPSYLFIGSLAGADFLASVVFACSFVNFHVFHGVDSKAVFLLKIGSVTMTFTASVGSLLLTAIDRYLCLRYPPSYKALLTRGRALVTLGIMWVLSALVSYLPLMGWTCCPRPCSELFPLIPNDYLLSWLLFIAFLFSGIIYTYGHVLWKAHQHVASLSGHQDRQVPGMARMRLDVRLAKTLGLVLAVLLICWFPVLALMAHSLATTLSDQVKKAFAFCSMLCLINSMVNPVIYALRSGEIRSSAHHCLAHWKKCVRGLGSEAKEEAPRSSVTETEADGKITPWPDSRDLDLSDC
T1 sequence (P21554 whole entry): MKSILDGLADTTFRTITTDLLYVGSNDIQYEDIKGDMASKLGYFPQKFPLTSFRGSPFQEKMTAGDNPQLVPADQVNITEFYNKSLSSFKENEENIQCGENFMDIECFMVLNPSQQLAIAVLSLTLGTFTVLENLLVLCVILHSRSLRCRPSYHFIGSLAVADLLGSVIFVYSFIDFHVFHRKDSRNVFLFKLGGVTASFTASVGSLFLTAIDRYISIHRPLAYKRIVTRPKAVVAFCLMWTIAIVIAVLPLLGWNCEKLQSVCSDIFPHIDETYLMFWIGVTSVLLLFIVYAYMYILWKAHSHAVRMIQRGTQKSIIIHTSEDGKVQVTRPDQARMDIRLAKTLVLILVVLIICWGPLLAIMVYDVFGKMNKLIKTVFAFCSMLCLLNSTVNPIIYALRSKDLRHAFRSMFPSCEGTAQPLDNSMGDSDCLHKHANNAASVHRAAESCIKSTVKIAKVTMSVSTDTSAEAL

Compound | IC50 (Cannabinoid receptor 2) [nM] | Ratio IC50 (Homo sapiens) | EC50 (Cannabinoid receptor 1 [1]) [nM] | IC50 (Cannabinoid receptor 1 [2]) [nM] | Stability (Liver microsomes [3]) | Stability (Liver microsomes [4]) | IC50 (Cytochrome P450 3A4) [nM]
C[C@H](NC(=O)C(C)(C)Nc1ccccn1)[C@@H](Cc1ccc(Cl)cc1)c1cccc(C#N)c1 | 1830 | 37 |  | 49 | Stable | Stable | 
C[C@H](NC(C)(C)C(=O)Nc1cc(-c2ccccc2)on1)[C@@H](Cc1ccc(Cl)cc1)c1cccc(C#N)c1 | 2310 | 17 |  | 136 |  |  | 
C[C@H](NC(=O)C(C)(C)Nc1ccncn1)[C@@H](Cc1ccc(Cl)cc1)c1cccc(C#N)c1 | 14000 | 286 |  | 49.2 | Stable | Stable | 
Cc1cc(NC(C)(C)C(=O)N[C@@H](C)[C@@H](Cc2ccc(Cl)cc2)c2cccc(C#N)c2)[nH]n1 | 6110 |  |  | 301 |  |  | 
Cc1cc(NC(C)(C)C(=O)N[C@@H](C)[C@@H](Cc2ccc(Cl)cc2)c2cccc(C#N)c2)on1 | 3860 | 84 |  | 46.1 |  |  | 
C[C@H](NC(=O)C(C)(C)Nc1ccon1)[C@@H](Cc1ccc(Cl)cc1)c1cccc(C#N)c1 | 3210 | 67 |  | 47.7 |  |  | 
Cc1cc(NC(C)(C)C(=O)N[C@@H](C)[C@@H](Cc2ccc(Cl)cc2)c2cccc(C#N)c2)n[nH]1 |  | 20 |  |  |  |  | 
C[C@H](NC(=O)C(C)(C)NCCCN(C)C)[C@@H](Cc1ccc(Cl)cc1)c1cccc(C#N)c1 | 25900 | 8.7 |  | 2980 |  |  | 
C[C@H](NC(=O)C(C)(C)Nc1ccnn1C)[C@@H](Cc1ccc(Cl)cc1)c1cccc(C#N)c1 | 13300 | 65 |  | 203 |  |  | 
Cc1cc(NC(C)(C)C(=O)N[C@@H](C)[C@@H](Cc2ccc(Cl)cc2)c2cccc(C#N)c2)no1 | 5160 | 265 |  | 19.5 |  |  | 
C[C@H](NC(=O)C(C)(C)Nc1nc2ccccc2n1C)[C@@H](Cc1ccc(Cl)cc1)c1cccc(C#N)c1 | 1410 | 15 |  | 97 |  |  | 
C[C@H](NC(C)(C)C(=O)Nc1ccc(C(F)(F)F)cn1)[C@@H](Cc1ccc(Cl)cc1)c1cccc(C#N)c1 | 1720 | 13 |  | 132 |  |  | > 35000

Continued by falling IC50 (Cannabinoid receptor 2), values first:

IC50 (Cannabinoid receptor 2) [nM] | Ratio IC50 (Homo sapiens) | EC50 (Cannabinoid receptor 1 [1]) [nM] | IC50 (Cannabinoid receptor 1 [2]) [nM] | Stability (Liver microsomes [3]) | Stability (Liver microsomes [4]) | IC50 (Cytochrome P450 3A4) [nM] | Compound
699 | 57 |  | 12.2 |  |  |  | C[C@H](NC(=O)C(C)(C)Nc1ncc(Cl)cc1Cl)[C@@H](Cc1ccc(Cl)cc1)c1cccc(C#N)c1
547 | 15 |  | 37.7 |  |  |  | Cc1ccnc(NC(C)(C)C(=O)N[C@@H](C)[C@@H](Cc2ccc(Cl)cc2)c2cccc(C#N)c2)c1
419 | 23 |  | 17.9 |  |  |  | C[C@H](NC(=O)C(C)(C)Nc1ncc(C(F)(F)F)cc1Cl)[C@@H](Cc1ccc(Cl)cc1)c1cccc(C#N)c1
353 | 221 | 0.9 | 1.6 | Stable | Stable |  | C[C@H](NC(=O)C(C)(C)Nc1cc(C(F)(F)F)ccn1)[C@@H](Cc1ccc(Cl)cc1)c1cccc(C#N)c1
322 | 43 | 3.2 | 7.5 |  |  | 2030 | C[C@H](NC(=O)C(C)(C)Nc1ccc(C(F)(F)F)cn1)[C@@H](Cc1ccc(Cl)cc1)c1cccc(C#N)c1
254 | 30 | 3.5 | 8.6 |  |  |  | C[C@H](NC(=O)C(C)(C)Nc1cc(C(C)(C)C)on1)[C@@H](Cc1ccc(Cl)cc1)c1cccc(C#N)c1
234 | 1.3 |  | 186 |  |  |  | C[C@H](NC(=O)C(C)(C)Nc1cc(-c2ccccc2)on1)[C@@H](Cc1ccc(Cl)cc1)c1cccc(C#N)c1
117 | 12 | 1.9 | 10.1 |  |  |  | C[C@H](NC(=O)C(C)(C)Nc1cc2ccccc2cn1)[C@@H](Cc1ccc(Cl)cc1)c1cccc(C#N)c1
